Where “and” joins values, the source holds several entries; their conditions need not be identical. Equal values may be shown once.

Data set [1] deals with Cricetinae gen. sp. The experiment in a line: Percentage change in the serum cholesterol upon administration of compound (100 mpk) in hamster. The class given is functional. The method in brief:
(§1)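 Male Golden Syrian hamsters were fed normal rodent chow and dosed orally once daily with compound. Serum total cholesterol and triglyceride were measured and expressed as percent change versus vehicle controls.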

Data set [2] concerns Canis familiaris. The experiment in a line: Percentage change in the serum cholesterol upon administration of compound (20 mpk) in dogs. The class given is functional, Canis lupus familiaris. The method in brief: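 Male Beagle dogs were housed individually on a cholesterol-free chow diet, five per group. Baseline serum cholesterol was taken from weekly jugular bleeds before the study. Compound suspended in 0.5% methylcellulose was gavaged daily for 2 weeks. Serum cholesterol was measured during and after dosing and reported as mean percent change (n = 5).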

Data set [3] has as its system Cricetinae gen. sp. The data set is described as follows: Percentage change in the serum triglyceride upon administration of compound (100 mpk) in hamster. It counts as functional. The method in brief:
as §1

The test system of data set [4] is Canis familiaris. The experiment in a line: Percentage change in the serum cholesterol upon administration of compound (100 mpk) in dogs.
For data set [5], the species on record is Mesocricetus auratus. The experiment in a line: Effect (100 mpk) on serum triglyceride in Golden Syrian hamster.
Data set [6] concerns Cricetinae gen. sp. The data set is described as follows: Effect (100 mpk) on serum cholesterol in hamster. The class given is functional. The method, boiled down:
(§2)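 Male Golden Syrian hamsters on normal rodent chow, dosed orally with test compound (9 days per table legend). Serum total cholesterol and triglyceride were measured in mg/dL. Values are group means, expressed as % change versus the vehicle-treated control group.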

Data set [7] concerns the target T1, Peroxisome proliferator-activated receptor alpha (Homo sapiens, UniProt Q07869).
T1 sequence (Q07869 whole entry): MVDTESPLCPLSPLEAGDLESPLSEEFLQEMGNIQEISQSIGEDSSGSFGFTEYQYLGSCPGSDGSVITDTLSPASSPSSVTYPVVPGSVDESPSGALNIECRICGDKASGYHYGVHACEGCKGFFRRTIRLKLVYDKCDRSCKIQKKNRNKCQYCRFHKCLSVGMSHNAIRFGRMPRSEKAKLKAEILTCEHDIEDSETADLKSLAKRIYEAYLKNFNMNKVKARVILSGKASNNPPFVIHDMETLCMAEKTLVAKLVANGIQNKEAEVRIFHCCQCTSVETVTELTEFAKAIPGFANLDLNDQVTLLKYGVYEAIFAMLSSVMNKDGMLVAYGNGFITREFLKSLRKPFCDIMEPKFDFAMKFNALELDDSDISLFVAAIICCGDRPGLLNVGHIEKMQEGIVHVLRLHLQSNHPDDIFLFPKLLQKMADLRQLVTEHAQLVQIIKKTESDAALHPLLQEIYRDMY
The experiment in a line: In vitro binding affinity for human PPAR alpha.

The nature of data set [8]: Area under concentration time curve of compound when administered perorally at a dose of 2 mg/kg to rats. The class given is ADME, organism-based. Details: dose 2 mg/kg, route oral. The note with it: rat, in vivo, po. The method in brief: (§3)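 Male Sprague-Dawley rats (n = 3) and male adult Beagle dogs (n = 4) were fasted overnight. They received either a 2 mg/kg oral gavage dose or a 0.5 mg/kg IV bolus. Blood was drawn into heparin tubes from a femoral arterial cannula (rat) or the jugular vein (dog) at set time points. Plasma was acidified with 0.5 M formate pH 3.0, stored at -70 °C and quantified by LC-MS/MS.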

Data set [9] is described as follows: Area under concentration time curve of compound when administered perorally at a dose of 2 mg/kg to dogs. The class given is ADME, organism-based, Canis lupus familiaris. Details: dose 2 mg/kg, route oral. The settings on record: dog, in vivo, po. The method, boiled down:
as §3

Data set [10] is described as follows: Half life when administered intravenously at a dose of 0.5 mg/kg to dogs. The arrangement: dose 0.5 mg/kg, route intravenous. The class given is ADME, organism-based, Canis lupus familiaris. The note with it: dog, in vivo, iv. The method, boiled down:
as §3

Data set [11] deals with Cricetinae gen. sp. The experiment in a line: Effect (3 mpk) on serum cholesterol in hamster. The class given is functional. The method, boiled down:
as §2

The target in data set [12] is T2, Peroxisome proliferator-activated receptor gamma (Homo sapiens, UniProt P37231).
T2 sequence (P37231 whole entry): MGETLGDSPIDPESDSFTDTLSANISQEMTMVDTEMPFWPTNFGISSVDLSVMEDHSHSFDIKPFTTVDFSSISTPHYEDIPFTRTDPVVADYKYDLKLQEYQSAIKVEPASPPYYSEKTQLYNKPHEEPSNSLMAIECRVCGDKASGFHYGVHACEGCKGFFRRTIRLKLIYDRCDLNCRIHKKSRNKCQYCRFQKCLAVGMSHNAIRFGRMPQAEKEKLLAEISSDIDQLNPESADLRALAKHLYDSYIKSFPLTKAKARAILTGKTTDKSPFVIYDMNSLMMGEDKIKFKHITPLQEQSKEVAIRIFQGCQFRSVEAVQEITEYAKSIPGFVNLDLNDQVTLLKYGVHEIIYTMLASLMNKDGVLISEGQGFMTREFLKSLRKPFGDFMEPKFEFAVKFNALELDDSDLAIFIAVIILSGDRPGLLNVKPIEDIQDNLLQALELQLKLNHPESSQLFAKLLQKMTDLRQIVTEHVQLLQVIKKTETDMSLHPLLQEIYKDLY
The data set is described as follows: In vitro binding affinity for human PPAR gamma.

In data set [13] the test system is Cricetinae gen. sp. The experiment in a line: Percentage change in the serum triglyceride upon administration of compound (3 mpk) in hamster. The class given is functional. The method, boiled down: as §1
Data set [14] in a line: Half life when administered intravenously at a dose of 0.5 mg/kg to rats. It counts as ADME, organism-based. Details: dose 0.5 mg/kg, route intravenous. The note with it: rat, in vivo, iv. The method in brief:
as §3

Data set [15] concerns Cricetinae gen. sp. The data set is described as follows: Effect (10 mpk) on serum cholesterol in hamster. The class given is functional. The method, boiled down:
as §2

In data set [16] the test system is Cricetinae gen. sp. The experiment in a line: Percentage change in the serum cholesterol upon administration of compound (3 mpk) in hamster. It counts as functional. The method, boiled down: as §1
Data set [17] is described as follows: Oral bioavailability in dog. The class given is ADME, organism-based, Canis lupus familiaris. The note with it: in vivo. The method, boiled down:
as §3

In data set [18] the target is T2, Peroxisome proliferator-activated receptor gamma. The data set is described as follows: Agonist response against human PPAR gamma in transactivation assay. The class given is functional.
The target of data set [19] is T1, Peroxisome proliferator-activated receptor alpha. The data set is described as follows: Agonist response against human PPAR alpha in transactivation assay.
Data set [20] can be described thus: Oral bioavailability in rat. The settings on record: in vivo. It counts as ADME, organism-based. The method, boiled down:
as §3

Data set [21] concerns Cricetinae gen. sp. The experiment in a line: Percentage change in the serum cholesterol upon administration of compound (10 mpk) in hamster. It counts as functional. The method in brief: as §1
The species entered for data set [22] is Mesocricetus auratus. The experiment in a line: Effect (3 mpk) on serum triglyceride in hamster.
Data set [23] deals with Rattus norvegicus. The data set is described as follows: Effect (150 mg/kg) on PPAR gamma- mediated effects measured as change in heart weight in rats. It counts as functional. The method, boiled down:
(§4)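 Male Sprague-Dawley rats (about 200 g, n = 6) were fed rodent chow and gavaged once daily for 2 weeks with compound in 0.5% methylcellulose. Body weight was recorded on days 1, 4, 6, 8, 11 and 14. Rats were euthanized with CO2 24 h after the last dose, and BAT, heart and liver were weighed. Blood was taken by heart puncture for hematocrit. Results are mean ± SD versus vehicle.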

Data set [24] has as its system Rattus norvegicus. The data set is described as follows: Effect (150 mg/kg) on PPAR gamma- mediated effects measured as change in liver weight in rats. It counts as functional. The method in brief: as §4
Data set [25] deals with Rattus norvegicus. The data set is described as follows: Effect (150 mg/kg) on PPAR gamma- mediated effects measured as change in hematocrit weight in rats. The class given is functional. The method, boiled down:
as §4

The test system of data set [26] is Rattus norvegicus. The experiment in a line: Effect (150 mg/kg) on PPAR gamma- mediated effects measured as change in body weight in rats. The class given is functional. The method, boiled down:
as §4

In data set [27] the test system is Canis familiaris. The data set is described as follows: Percentage change in the serum cholesterol upon administration of compound (10 mpk) in dogs.
Data set [28] has as its system Cricetinae gen. sp. The experiment in a line: Percentage change in the serum triglyceride upon administration of compound (10 mpk) in hamster. It counts as functional. The method in brief:
as §1

The species named for data set [29] is Mesocricetus auratus. The experiment in a line: Effect (10 mpk) on serum triglyceride in hamster.
The test system of data set [30] is Rattus norvegicus. The data set is described as follows: Effect (150 mg/kg) on PPAR gamma- mediated effects measured as change in brown adipose tissue weight in rats. The class given is functional. The method in brief: as §4

Consider `CC(C)OC(=O)C(C)(C)Oc1ccc(C(=O)c2ccc(Cl)cc2)cc1` [FENOFIBRATE], for which the Change in the data set with Cricetinae gen. sp. [1] is on record as -29%; in the data set on Canis familiaris [2] it was -4.7%; in the data set with Cricetinae gen. sp. [3], -26%; with Canis familiaris [4], -23.5%. For the same molecule, the Triglyceride level in the data set filed under Mesocricetus auratus [5] was 244 mg/dL. For the same molecule, the Cholesterol level in the data set on Cricetinae gen. sp. [6] worked out at 91 mg/dL.
On to `CCCc1cc(C(=O)CC)cc(CCC)c1O[C@H](C(=O)O)c1ccc(C(C)C)cc1`, for which the IC50 (as a rule, the concentration at which inhibition is half-maximal) in [7] came out at 23 nM; in data set [12] it was 75 nM. The AUC (usually concentration integrated over time) worked out at 154 µM·h in data set [8] and 70.5 µM·h in data set [9]. The results for the half-life in data set [10] and in [14] were 2.5 h and 6.1 h, respectively. The Cholesterol level was 88 mg/dL in the data set on Cricetinae gen. sp. [11] and 86 mg/dL in the data set with Cricetinae gen. sp. [15]. Besides, the Change with Cricetinae gen. sp. [13] was -22%; in the data set with Cricetinae gen. sp. [16], -32%; in the data set with Cricetinae gen. sp. [21], -33% and -29% and -17.5%. Further, the Triglyceride level in the data set on Cricetinae gen. sp. [15] is 236 mg/dL; in the data set listed under Mesocricetus auratus [22], 259 mg/dL. The bioavailability (in general, the share of a dose that reaches the circulation, judged against a reference dose that is usually intravenous) was determined as 85% in data set [17] and 65% in [20]. The EC50 (commonly the concentration that produces a half-maximal response) was 150 nM in data set [18] and 56 nM in [19].
Consider `CCCc1cc2c(=O)n(C)oc2c(CCC)c1O[C@H](C(=O)O)c1ccc(C(C)C)cc1`, for which the Heart weight in the data set on Rattus norvegicus [23] is reported as 1.14 g. Besides, the IC50 in [7] stood at 74 nM. For the same molecule, the AUC came to 67.5 µM·h in data set [8] and 26.9 µM·h in [9]. Besides, the half-life (as a rule, the time needed for the level to fall by half in the phase considered) in data set [10] is 1.6 h; in [14], 7.2 h. Also, the Cholesterol level with Cricetinae gen. sp. [15] stood at 106 mg/dL. This molecule also had a Liver weight in the data set on Rattus norvegicus [24] of 20.3 g. In addition, in the data set with Rattus norvegicus [25], the Hematocrit amounted to 45.7%. The Body weight in the data set with Rattus norvegicus [26] is reported as 278 g. Further, the Change was -17.3% with Canis familiaris [27], -9% in the data set with Cricetinae gen. sp. [28] and -17% in the data set with Cricetinae gen. sp. [21]. In the data set listed under Mesocricetus auratus [29], this molecule showed a Triglyceride level of 303 mg/dL. The bioavailability in data set [17] and in [20] was 73% in each case. The BAT in the data set on Rattus norvegicus [30] is reported as 0.24 g. Further, the EC50 in data set [18] was found to be 390 nM; in data set [19], 670 nM.
